Several values for one entry are separate records, joined by “and”; a condition that tells them apart may be missing. Identical values can stand only once.
Key:
[1] = system: HEK-293T; experiment: Multiplex assay against HEK293T; type: toxicity, cell-based; conditions: human, number of replicates 2
Method in brief: (§1)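 Live cells were stained at seeding with Hoechst33342, BioTracker Green Microtubule Cytoskeleton Dye, MitoTracker Red and Annexin V Alexa Fluor 680, then imaged on a CQ1 microscope at 37°C and 5% CO2 after compound addition. CellPathfinder machine-learning gating split cells into Hoechst high-intensity objects or normal cells. Normal cells were split into healthy, pyknosed or fragmented nuclei, and pyknosed cells into mitotic or apoptotic. Tubulin, mitochondrial-mass and membrane-permeability phenotypes are per cents of healthy-nucleus cells.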

[2] = system: Fibroblast; experiment: Multiplex assay against human fibroblast; type: toxicity, cell-based; conditions: number of replicates 2; method in brief: as §1
[3] = 24 h, 10 µM, compound concentration 10 uM
[4] = 48 h, 1 µM, compound concentration 1 uM
[5] = 48 h, 10 µM, compound concentration 10 uM
[6] = 12 h, 1 µM, compound concentration 1 uM
[7] = 12 h, 10 µM, compound concentration 10 uM
[8] = 24 h, 1 µM, compound concentration 1 uM

In the case of `COc1c(OCCCN2CCOCC2)ccc2c1N=C(NC(=O)c1cnc(N)nc1)N1CCN=C21` [COPANLISIB], the “Population Tubulin-Different-Phenotype (%)” value [1, 3] is reported as 67% and 68%, the “Total Cell Count” value [1, 3] is reported as 229 and 189 and the “Population Apoptotic (%)” value [1, 4] is reported as 62% and 63%. The “Population Fragmented Nuclei (%)” value [1, 4] was 9% and 12%, the “Population Healthy Nuclei (%)” value [1, 4] was 75% and 78% and the “Population Hoechst High Intensity Objects (%)” value [1, 4] was 20% and 26%. The “Population Membrane Permeable-Phenotype (%)” value [1, 4] was 1% and 3%, the “Population Mitochondria Different-Phenotype (%)” value [1, 4] was 16% and 6% and the “Population Mitotic Cells (%)” value [1, 4] was 37% and 36%. For the same compound, the “Population Normal (%)” value [1, 4] was 79% and 73%, the “Population Pyknosed Nuclei (%)” value [1, 4] was 15% and 8% and the “Population Tubulin-Different-Phenotype (%)” value [1, 4] was 70% and 43%. The “Total Cell Count” value [1, 4] was 374 and 726, the “Population Apoptotic (%)” value [1, 5] was 68% and 74% and the “Population Fragmented Nuclei (%)” value [1, 5] was 9% and 6%. For the same compound, the “Population Healthy Nuclei (%)” value [1, 5] was 66% and 76%, the “Population Hoechst High Intensity Objects (%)” value [1, 5] was 20% and 25% and the “Population Membrane Permeable-Phenotype (%)” value [1, 5] was 4% and 2%. For the same compound, the “Population Mitochondria Different-Phenotype (%)” value [1, 5] was 41% and 45%, the “Population Mitotic Cells (%)” value [1, 5] was 31% and 25% and the “Population Normal (%)” value [1, 5] was 79% and 74%. The “Population Pyknosed Nuclei (%)” value [1, 5] was 24% and 16%, the “Population Tubulin-Different-Phenotype (%)” value [1, 5] was 68% and 72% and the “Total Cell Count” value [1, 5] was 262 and 245. For the same compound, the “Population Apoptotic (%)” value [2, 6] was 39% and 50%, the “Population Fragmented Nuclei (%)” value [2, 6] was 8% and 10% and the “Population Healthy Nuclei (%)” value [2, 6] was 65% and 63%. The “Population Hoechst High Intensity Objects (%)” value [2, 6] was 0%, the “Population Membrane Permeable-Phenotype (%)” value [2, 6] was 1% and 7% and the “Population Mitochondria Different-Phenotype (%)” value [2, 6] was 0% and 3%. For the same compound, the “Population Mitotic Cells (%)” value [2, 6] was 60% and 50%, the “Population Normal (%)” value [2, 6] was 100% and the “Population Pyknosed Nuclei (%)” value [2, 6] was 26%. For the same compound, the “Population Tubulin-Different-Phenotype (%)” value [2, 6] was 1% and 7%, the “Total Cell Count” value [2, 6] was 157 and 180 and the “Population Apoptotic (%)” value [2, 7] was 52% and 45%. The “Population Fragmented Nuclei (%)” value [2, 7] was 10% and 13%, the “Population Healthy Nuclei (%)” value [2, 7] was 77% and 74% and the “Population Hoechst High Intensity Objects (%)” value [2, 7] was 0%. For the same compound, the “Population Membrane Permeable-Phenotype (%)” value [2, 7] was 7% and 2%, the “Population Mitochondria Different-Phenotype (%)” value [2, 7] was 3% and 2% and the “Population Mitotic Cells (%)” value [2, 7] was 47% and 54%. For the same compound, the “Population Normal (%)” value [2, 7] was 100%, the “Population Pyknosed Nuclei (%)” value [2, 7] was 12% and 11% and the “Total Cell Count” value [2, 7] was 149 and 188. For the same compound, the “Population Apoptotic (%)” value [2, 8] was 48% and 57%, the “Population Fragmented Nuclei (%)” value [2, 8] was 14% and 8% and the “Population Healthy Nuclei (%)” value [2, 8] was 60% and 71%. For the same compound, the “Population Hoechst High Intensity Objects (%)” value [2, 8] was 0%, the “Population Membrane Permeable-Phenotype (%)” value [2, 8] was 2% and 5% and the “Population Mitochondria Different-Phenotype (%)” value [2, 8] was 1% and 2%. For the same compound, the “Population Mitotic Cells (%)” value [2, 8] was 51% and 42%, the “Population Normal (%)” value [2, 8] was 100% and the “Population Pyknosed Nuclei (%)” value [2, 8] was 25% and 20%. For the same compound, the “Population Tubulin-Different-Phenotype (%)” value [2, 8] was 2% and 5%, the “Total Cell Count” value [2, 8] was 155 and 165 and the “Population Apoptotic (%)” value [2, 3] was 76% and 60%. For the same compound, the “Population Fragmented Nuclei (%)” value [2, 3] was 18% and 16%, the “Population Healthy Nuclei (%)” value [2, 3] was 63% and 72% and the “Population Hoechst High Intensity Objects (%)” value [2, 3] was 0%. The “Population Membrane Permeable-Phenotype (%)” value [2, 3] was 3% and 0%, the “Population Mitochondria Different-Phenotype (%)” value [2, 3] was 2% and 1% and the “Population Mitotic Cells (%)” value [2, 3] was 23% and 39%. The “Population Normal (%)” value [2, 3] was 100%, the “Population Pyknosed Nuclei (%)” value [2, 3] was 17% and 11% and the “Population Tubulin-Different-Phenotype (%)” value [2, 3] was 9% and 2%. For the same compound, the “Total Cell Count” value [2, 3] was 174 and 209, the “Population Apoptotic (%)” value [2, 4] was 73% and 57% and the “Population Fragmented Nuclei (%)” value [2, 4] was 7% and 14%. For the same compound, the “Population Healthy Nuclei (%)” value [2, 4] was 70% and 71%, the “Population Hoechst High Intensity Objects (%)” value [2, 4] was 0% and the “Population Membrane Permeable-Phenotype (%)” value [2, 4] was 6% and 10%. For the same compound, the “Population Mitochondria Different-Phenotype (%)” value [2, 4] was 0%, the “Population Mitotic Cells (%)” value [2, 4] was 26% and 42% and the “Population Normal (%)” value [2, 4] was 100%. The “Population Pyknosed Nuclei (%)” value [2, 4] was 21% and 14%, the “Population Tubulin-Different-Phenotype (%)” value [2, 4] was 2% and 3% and the “Total Cell Count” value [2, 4] was 140 and 176. The “Population Apoptotic (%)” value [2, 5] was 68% and 77%, the “Population Fragmented Nuclei (%)” value [2, 5] was 15% and 18% and the “Population Healthy Nuclei (%)” value [2, 5] was 70%. The “Population Hoechst High Intensity Objects (%)” value [2, 5] was 1% and 0%, the “Population Membrane Permeable-Phenotype (%)” value [2, 5] was 11% and 4% and the “Population Mitochondria Different-Phenotype (%)” value [2, 5] was 1% and 2%. For the same compound, the “Population Mitotic Cells (%)” value [2, 5] was 32% and 22%, the “Population Normal (%)” value [2, 5] was 98% and 100% and the “Population Pyknosed Nuclei (%)” value [2, 5] was 14% and 10%. For the same compound, the “Total Cell Count” value [2, 5] was 176 and 205.

Reference: ChEMBL document CHEMBL5303300, “EUbOPEN Chemogenomics Library - Multiplex” (2023)
